Results on 14 compounds are retold here after ChEMBL document CHEMBL3875229, “Potent Antifungal Synergy of Phthalazinone and Isoquinolones with Azoles Against Candida albicans” (ACS Med Chem Lett, 2017).

The subject of assay [1] is Candida albicans. Kind of assay: microbe, parasite or virus in culture. The following applies: HLY4123, 16 h.
A short description of assay [2]: Antifungal activity against Candida albicans clinical isolate 2 in presence of fluconazole. It is filed as functional. The procedure, abridged: (§1)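 Dose-dependent broth microdilution against fluconazole-resistant clinical isolates. Analogue concentration was varied while fluconazole was held fixed at each isolate's own MIC50, measured separately for fluconazole alone. EC50 is given as arithmetic mean ± SD of three independent experiments.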

Assay [3] is described as follows: Antifungal activity against Candida albicans clinical isolate 8 in presence of fluconazole. It is filed as functional. An outline of the steps:
as §1

Assay [4] concerns Candida albicans. Kind of assay: Antifungal activity against Candida albicans HLY4123 after 16 hrs in presence of 0.05 ug/ml of fluconazole by ten fold serial dilution method. It is filed as functional. The following applies: HLY4123, 16 h.
The nature of assay [5]: Antifungal activity against fluconazole-resistant Candida albicans clinical isolate 45 after 16 hrs in presence of 96 ug/ml fluconazole by broth microdilution assay. Type of assay: functional.
Assay [6] in a line: Antifungal activity against fluconazole-resistant Candida albicans clinical isolate 26 after 16 hrs in presence of 32 ug/ml fluconazole by broth microdilution assay. Type of assay: functional.
The nature of assay [7]: Antifungal activity against fluconazole-resistant Candida albicans clinical isolate 36 after 16 hrs in presence of 64 ug/ml fluconazole by broth microdilution assay. It is filed as functional.
For assay [8], the system named is Candida albicans. Kind of assay: Antifungal activity against Candida albicans HLY4123 after 16 hrs in presence of 0.001 ug/ml of isavuconazole by ten fold serial dilution method. The following applies: HLY4123, 16 h. It is filed as functional.
Assay [9] is described as follows: Antifungal activity against fluconazole-resistant Candida albicans clinical isolate 33 after 16 hrs in presence of 64 ug/ml fluconazole by broth microdilution assay. Type of assay: functional.
A short description of assay [10]: Antifungal activity against Candida albicans clinical isolate 45 after 16 hrs in presence of 0.5 ug/ml of isavuconazole by broth microdilution assay. It is filed as functional.
Assay [11] in a line: Antifungal activity against fluconazole-resistant Candida albicans clinical isolate 17 after 16 hrs in presence of 12 ug/ml fluconazole by broth microdilution assay. Type of assay: functional. In general terms: Dilution methods test growth across graded concentrations, often in twofold steps.
The test system of assay [12] is Candida albicans. The assay can be described thus: Antifungal activity against Candida albicans HLY4123 at 0.015 nM to […] after 16 hrs in presence of […] of fluconazole by checkerboard assay. Type of assay: functional. An outline of the steps: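 Analogue and fluconazole were combined in a checkerboard format against C. albicans HLY4123. Fractional inhibitory concentration indices were calculated, with 0.5 taken as the upper limit for pharmacological synergy.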

Regarding `COc1cc(Br)ccc1-n1cc(C(=O)NCC(=O)NCCC2=CCCCC2)c2sccc2c1=O`, in assay [1], a half-maximal response (EC50) required 0.23 µM.

For `COc1ccc(-n2nc(C(=O)NCC(=O)NCCC3=CCCCC3)c3ccccc3c2=O)c(OC)c1`, the EC50 in [2] was 0.47 µM; in assay [1] it was 0.015 µM; in [3], 0.22 µM; in assay [4], 0.049 µM.

In assay [1], `COc1ccc(-n2cc(C(=O)NCC(=O)NCCC3=CCCCC3)c3ccccc3c2=O)c(OC)c1` returned an EC50 of 0.033 µM.

For the compound `COc1cc(Br)ccc1-n1cc(C(=O)NCC(=O)NCCC2=CCCCC2)c2ccccc2c1=O`, the EC50 in assay [5] stood at 0.17 µM; in [6], 0.011 µM; in assay [7], 0.032 µM; in [1], 0.003 µM; in assay [8], 0.006 µM; in [9], 0.371 µM. Moreover, the EC50 in [10] came to 0.11 µM; in assay [11], 0.074 µM; in assay [4], 0.024 µM. For the same compound, the “fractional inhibitory concentration index (FICI)” value in assay [12] was less than 0.17.

As to `COc1cc(Br)ccc1-n1cc(C(=O)NCC(=O)NCCC2=CCCCC2)c2ccc(C#CCCCO)cc2c1=O`, the EC50 in assay [1] was more than 100 µM.

On to `COc1cc(Br)ccc1-n1cc(C(=O)N[C@@H](CCCCNC(=O)OCc2ccccc2Cl)C(=O)NCCC2=CCCCC2)c2ccccc2c1=O`, for which the EC50 in [1] is 0.023 µM.

The compound `COc1cc(Br)ccc1-n1cc(C(=O)NCC(=O)NCCc2ccccc2)c2ccccc2c1=O` returned an EC50 in assay [1] of 0.02 µM.

In [1], `COc1cc(Br)ccc1-n1cc(C(=O)NCC(=O)NCCC2=CCCCC2)c2ccc(Br)cc2c1=O` had an EC50 of 0.003 µM.

In assay [1], `COc1cc(C)ccc1-n1cc(C(=O)NCC(=O)NCCC2=CCCCC2)c2ccccc2c1=O` showed an EC50 of 0.065 µM.

In the case of `Cc1c(Cl)ccc2c1NC(=O)[C@@]21[C@H]2C(=O)N(c3ccccc3)C(=O)[C@H]2[C@H]2CN(C(=O)OCc3ccccc3)CCN21`, the EC50 in assay [1] is 0.0003 µM.

On to `COc1cc(Br)ccc1-n1nc(C(=O)NCC(=O)NCCC2=CCCCC2)c2ccccc2c1=O`, for which the EC50 in [5] was 0.065 µM; in assay [6], 0.017 µM; in [7], 0.02 µM; in [1], 0.001 µM; in assay [8] it was 0.004 µM; in assay [9], 0.072 µM. Moreover, the results for the EC50 in assay [10], in assay [11] and in assay [4] were 0.013 µM, 0.039 µM and 0.007 µM, respectively. Also, the “fractional inhibitory concentration index (FICI)” value in assay [12] is recorded as less than 0.12.

For the compound `COc1cc(C#CCCCO)ccc1-n1cc(C(=O)NCC(=O)NCCC2=CCCCC2)c2ccccc2c1=O`, the EC50 in [1] was more than 100 µM.

Compound `COc1cc(Br)ccc1-n1cc(C(=O)NCCc2ccccc2)c2ccccc2c1=O` yielded an EC50 in [1] of 0.22 µM.

Take `COc1cc(Br)ccc1-n1cc(C(=O)NCC(=O)NCCC2=CCCCC2)c2occc2c1=O`: in assay [1], the EC50 is more than 10 µM.

One may read the EC50 as the concentration at which the effect is half-maximal.
